An excerpt weighted towards active compounds, which were near 1.8% of everything screened.
SUMO1-SIM PPI – modulators of SUMO1 protein-protein interactions, primary screen, biochemical, uHTS; Small ubiquitin-related modifier 1 (Homo sapiens), P63165; SUMO1 binding to a labelled peptide, TR-FRET, 1 h; inhibition, % at 20 µM; 0.33% of 360,000 active; in the data active means inhibition above about 37%
Target sequence (P63165 whole entry, looked up): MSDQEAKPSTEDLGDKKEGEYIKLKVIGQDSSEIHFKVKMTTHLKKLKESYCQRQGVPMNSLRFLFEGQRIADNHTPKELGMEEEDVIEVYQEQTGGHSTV
Scp-1 inhibitor – Scp-1 phosphatase inhibitors, primary screen, biochemical, colorimetric, uHTS | Recombinant Scp1, phosphopeptide, malachite green phosphate absorbance | AID 493091, 2011 | Carboxy-terminal domain RNA polymerase II polypeptide A small phosphatase 1 (Homo … | inhibition, % at 20 µM | 0.88% of 340,000 active;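 active means inhibition above about 50% at 20 µM, limit read from the data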;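 further: plate controls were DMSO wells with enzyme for no effect and wells lacking enzyme for full effect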
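System: SCP-1 catalytic domain; Reagent: Phospho 17-mer peptide substrate; Doses: one concentration, 20 µM, with 1.0% DMSO; Incubation: 45 min room-temperature reaction, 5 min colour, 30 min stabiliser; Signal: Phosphate-binding colour reagent, absorbance read at 630 nm.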
STEP inh – STEP phosphatase inhibitors, primary screen, biochemical, fluorescence intensity, uHTS. Tyrosine-protein phosphatase non-receptor type 5 (Homo sapiens), P54829. recombinant STEP, OMFP fluorogenic substrate. inhibition, % at 20 µM. 0.25% of 360,000 active;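 active means inhibition at 20 µM, scaled per plate between control wells, above about 37%, limit read from the data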;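 further: 0% = DMSO with enzyme and substrate and 100% = substrate only without enzyme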
Target sequence (P54829 whole entry, looked up): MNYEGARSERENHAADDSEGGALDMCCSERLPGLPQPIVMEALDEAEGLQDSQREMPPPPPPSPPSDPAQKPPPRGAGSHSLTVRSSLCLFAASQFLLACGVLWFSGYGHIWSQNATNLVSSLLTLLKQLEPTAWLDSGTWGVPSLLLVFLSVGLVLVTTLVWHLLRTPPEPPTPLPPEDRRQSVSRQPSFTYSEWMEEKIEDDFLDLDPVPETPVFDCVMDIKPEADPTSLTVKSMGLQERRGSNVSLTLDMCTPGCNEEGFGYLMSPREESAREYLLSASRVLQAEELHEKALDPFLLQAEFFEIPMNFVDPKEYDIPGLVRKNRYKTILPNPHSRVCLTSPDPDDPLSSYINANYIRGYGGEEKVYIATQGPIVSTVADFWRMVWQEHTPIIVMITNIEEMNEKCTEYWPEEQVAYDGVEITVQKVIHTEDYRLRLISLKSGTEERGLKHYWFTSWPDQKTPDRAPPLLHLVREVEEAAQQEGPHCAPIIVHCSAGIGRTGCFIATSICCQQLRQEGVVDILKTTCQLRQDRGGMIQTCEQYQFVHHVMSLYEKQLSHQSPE
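System: isolated STEP enzyme; schedule: 20 min enzyme reaction at room temperature, protected from light; medium: Bis-Tris buffer pH 6.0, 2.5 mM DTT, 0.005% Tween 20; signal: fluorescence, 480/540 nm; dosing: single compound dose of 20 µM, 1% DMSO final; also added: OMFP substrate, 25 µM final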
DNMT1 inh – human DNMT1 methyltransferase inhibitors, primary screen, biochemical, molecular beacon, fluorescence, HinP1I cleavage, uHTS | 0.83% of 360,000 active | AID 588458, 2011 | DNA (cytosine-5)-methyltransferase 1 (Homo sapiens), P26358 | inhibition (reported as % activation of signal), % at 10 µM; in the data active means inhibition above about 50%
HKDC1 inhibitor – HKDC1 hexokinase inhibitors, primary screen, biochemical, fluorescence, uHTS; AID 493160, 2011; inhibition, % at 20 µM; 0.16% of 340,000 active; Q2TB90; recombinant HKDC1, G6PDH/diaphorase resazurin coupled fluorescence;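 active means inhibition above about 35% when tested at 20 µM, limit read from the data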;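 further: plate controls were DMSO wells with enzyme for no effect and DMSO wells lacking enzyme for full effect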
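System: Recombinant HKDC1 hexokinase | Amount: HKDC1 at 5 µg/mL | Reagent: Glucose with 1 mM ATP | Doses: Single 20 µM dose | Incubation: Reaction time 90 min, room temperature, protected from light | Signal: Coupled resazurin fluorescence, excitation 525 nm, emission 613 nm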
LMPTP inh – LMPTP phosphatase inhibitors, primary screen, biochemical, fluorescence intensity, uHTS | Low molecular weight phosphotyrosine protein phosphatase (Homo sapiens), P24666 | recombinant LMPTP-A, OMFP fluorogenic substrate | inhibition, % at 20 µM | 0.22% of 360,000 active | AID 651560, 2012;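 active means compounds that cut the enzyme signal by at least half of the control window in the single-dose screen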;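 further: plate controls were DMSO wells with enzyme plus substrate for no effect and substrate without enzyme for full effect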
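Assay system: LMPTP-A enzyme. Input: 0.625 nM LMPTP-A final. Probe or stimulus: 400 µM OMFP. Compound dosing: single 20 µM dose. Schedule: 50 min dark incubation at room temperature. Detection: fluorescence intensity of OMFP turnover product. Read-out: percent inhibition versus substrate-only and uninhibited controls. Benchmarks: no-enzyme low control, uninhibited high control.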
Beacon interf DR – spectral interference with molecular beacon fluorescence, dose response, artefact control for DNMT1 inhibitor project, biochemical, fluorescent molecular beacon. spectral interference counter-screen. IC50, µM. 200 tested, under 10 active. shares compounds with DNMT1 inh; call rule not given here
DNMT1 confirm – DNMT1 methyltransferase inhibitor retest, confirmation, biochemical, molecular beacon, fluorescence, single concentration; shares compounds with DNMT1 inh; DNMT1 molecular beacon HinP1I cleavage; inhibition, % at 10 µM; 8% of 2,300 active; AID 602385, 2012;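 active means average inhibition of at least 30% in the single-concentration confirmation test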
Beacon interf – counter-screen for DNMT1 inhibitors: spectral interference. 1% of 2,300 active. shares compounds with DNMT1 inh. activation (fluorescence interference), % at 10 µM. DNMT1 molecular beacon spectral interference counterscreen, fluorescence 485/520;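 active means activation of at least 30% at 10 µM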;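 further: DNMT1 catalytic domain with a HinP1I cleavage step and a FAM/dabcyl DNA beacon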
* = called active by the depositor; x = no result shown.

SMILES	SUMO1-SIM PPI	Scp-1 inhibitor	STEP inh	DNMT1 inh	HKDC1 inhibitor	LMPTP inh	DNMT1 confirm	Beacon interf	others
O=C(N/N=C/c1cc([N+](=O)[O-])ccc1O)c1ccc(COc2ccc3c(c2)CCC3)o1	0	81*	90*	72*	-14	69*	21	0
Cc1ccc(-c2cc(C(F)F)nc3sc4c(=O)[nH]cnc4c23)cc1	-39	-6	-2	61*	-5	-1	3	4
CCOC(=O)c1c(C)oc2c1c(C(c1ccccc1)N1CCOCC1)c(O)c1ccccc12 (centres undefined)	7	-2	1	-1	8	3	x	x
Cc1cc(NC(=O)c2ccc(C)o2)no1	-3	-4	-2	3	-2	-2	x	x
S=c1[nH]nc(-c2cc(-c3ccccc3)n[nH]2)n1/N=C/C=C/c1ccco1	29	-3	5	62*	9	12	1	1
NS(=O)(=O)c1ccc(CCNc2nc3c(-c4cccc(F)c4)nnn3c3ccccc23)cc1	-5	-14	5	72*	-5	27	7	-2
CCCCCCn1c(=O)n2n(c1=O)[C@@H]1CN(S(=O)(=O)c3ccc(C)cc3)C[C@]1(O)[C@@H](OC(=O)Nc1cccs1)C2	11	x	4	-9	x	2	x	x
O=C(N/N=C/c1cc(Br)c(Br)o1)c1cccnc1	3	21	2	62*	7	2	3	0
COc1ccc2c(c1)N(C)/C(=C1/SC(=NCc3ccccc3)N(c3ccccc3)C1=O)S2	-17	9	-1	53*	-6	-2	3	0
COCCNCCCCSc1ccc(Cl)cc1	-2	1	-1	75*	-7	-2	0	0
Cc1c(CC(=O)O)c(=O)oc2c(C)c(OCc3ccccc3)ccc12	3	-23	0	-2	-3	-2	x	x
Cc1ccc(-c2nc3ncccc3o2)cc1NC(=O)Cc1ccc(Cl)cc1	1	-12	-4	76*	-2	-1	3	4
CC(=C\c1ccccc1)/C=C1/SC(=S)N(CCCC(=O)O)C1=O	3	-12	1	7	7	4	x	x
NC(=O)c1ccc(Oc2ccc3c(c2)CCC3)c([N+](=O)[O-])c1	-21	-4	-2	-5	3	0	x	x
CN(C)c1nc(N)nc(CSc2nnnn2-c2ccc(Cl)cc2)n1	1	x	0	0	x	-1	x	x
Cc1sc(NC(=O)c2sc3nc4c(C)cccc4cc3c2N)c(C#N)c1C	6	-4	3	88*	6	3	9	-1
COc1ccccc1C(=O)NC(=O)COC(=O)c1cnccn1	11	x	3	5	x	-1	x	x
CCCN(CCC)Cc1cc(=O)oc2ccc3ccccc3c12	-6	x	5	7	x	2	x	x
O=c1c(Cl)c(N/N=C/c2ccc(Cl)cc2)cnn1-c1ccccc1	-1	20	3	80*	-1	54*	5	2
CC1(C)CC(N=c2cc(-c3ccccc3)oc3ccc(Cl)cc23)CC(C)(C)N1	-15	3	-2	75*	-4	0	33*	-6	Beacon interf DR=>99
CC(=O)N1CCN(C(=O)c2cc(S(=O)(=O)N(C)Cc3ccccc3)ccc2Cl)CC1	-5	-7	2	-1	-1	-11	x	x
CCCOc1nc2ccccc2cc1/C=C/C(=O)O	-6	-3	1	15	-9	1	x	x
O=C1C(=Cc2ccc(F)cc2)Cc2ccccc21	-31	x	2	5	x	0	x	x
O=C(OCC(=O)N1CCCCCC1)c1cc(S(=O)(=O)N2CCOCC2)ccc1F	-1	x	-1	1	x	-1	x	x
O=C(/C=C/c1ccc2c(c1)OCO2)NCCS(=O)(=O)N1CCN(c2ccccc2)CC1	1	x	4	71*	x	1	6	4
SMILES	SUMO1-SIM PPI	Scp-1 inhibitor	STEP inh	DNMT1 inh	HKDC1 inhibitor	LMPTP inh	DNMT1 confirm	Beacon interf	others
O=C1Nc2ccccc2N=C(c2ccccc2)C1N(C(=O)c1ccnc2ccccc12)c1ccccc1 (centres undefined)	-5	x	-2	-14	x	1	x	x
COc1ccc(COC[B-](F)(F)F)cc1	4	x	-1	-2	x	-2	x	x
CN(C)S(=O)(=O)c1cccc(NC(=O)COc2ccccc2C(=O)NCc2ccccc2)c1	3	-8	-1	-3	4	0	x	x
O=[N+]([O-])c1ccc(S(=O)(=O)NN=Cc2ccc(Cl)c(Cl)c2)cc1	-23	-12	-1	-3	0	-2	x	x
O=C(Oc1ccc(/C=N/NC(=O)c2ccccn2)cc1)c1cccc(Br)c1	4	18	5	5	-2	0	x	x
O=C(CSc1ccccc1F)NC(=O)NCc1ccco1	2	25	2	9	-9	0	x	x
O=C(Nn1cnc2ccccc2c1=O)c1ccc(Cl)c([N+](=O)[O-])c1	-10	-6	-1	-3	-5	-2	x	x
O=C(CCN1CCc2ccccc21)c1ccc2c(c1)OCCO2	-10	1	2	54*	-1	25	2	1
CC1(c2nnnn2Cc2ccccc2)CCC(=O)N1CCCn1ccnc1 (centres undefined)	1	x	x	x	x	0	x	x
CCn1c2ccccc2c2cc(NC(=O)c3coc(=O)c(Br)c3)ccc21	-2	x	-7	51*	x	4	16	8
O=C(Nc1ccc(N2CCCC2)cc1)C(c1ccccc1)c1ccccc1	8	3	7	73*	0	4	2	-1
